HMGR II inh: inhibitors of class II HMG-CoA reductase from Enterococcus faecalis; purified E. faecalis HMGR, NADPH absorbance 340 nm kinetic; inhibition, % at 10 µM; hit rate 0.41% among 190,000; AID 1066;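 active means inhibition above a set limit, the median over all tested compounds plus 3 SD, cut at about 9.5% in these data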;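 further: enzyme runs in reverse so mevalonate oxidation gives rising NADPH absorbance; 0% = complete reaction with DMSO and 100% = background rate lacking mevalonate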
PKD1 kinase inh: blocks activity of human protein kinase D1 | Q15139 | PKD1 kinase fluorescence polarization assay | inhibition, % (concentration not given with the values) | hit rate 0.056% among 200,000 | AID 797; in the data active means inhibition above about 50%
Target sequence (Q15139 whole entry, looked up): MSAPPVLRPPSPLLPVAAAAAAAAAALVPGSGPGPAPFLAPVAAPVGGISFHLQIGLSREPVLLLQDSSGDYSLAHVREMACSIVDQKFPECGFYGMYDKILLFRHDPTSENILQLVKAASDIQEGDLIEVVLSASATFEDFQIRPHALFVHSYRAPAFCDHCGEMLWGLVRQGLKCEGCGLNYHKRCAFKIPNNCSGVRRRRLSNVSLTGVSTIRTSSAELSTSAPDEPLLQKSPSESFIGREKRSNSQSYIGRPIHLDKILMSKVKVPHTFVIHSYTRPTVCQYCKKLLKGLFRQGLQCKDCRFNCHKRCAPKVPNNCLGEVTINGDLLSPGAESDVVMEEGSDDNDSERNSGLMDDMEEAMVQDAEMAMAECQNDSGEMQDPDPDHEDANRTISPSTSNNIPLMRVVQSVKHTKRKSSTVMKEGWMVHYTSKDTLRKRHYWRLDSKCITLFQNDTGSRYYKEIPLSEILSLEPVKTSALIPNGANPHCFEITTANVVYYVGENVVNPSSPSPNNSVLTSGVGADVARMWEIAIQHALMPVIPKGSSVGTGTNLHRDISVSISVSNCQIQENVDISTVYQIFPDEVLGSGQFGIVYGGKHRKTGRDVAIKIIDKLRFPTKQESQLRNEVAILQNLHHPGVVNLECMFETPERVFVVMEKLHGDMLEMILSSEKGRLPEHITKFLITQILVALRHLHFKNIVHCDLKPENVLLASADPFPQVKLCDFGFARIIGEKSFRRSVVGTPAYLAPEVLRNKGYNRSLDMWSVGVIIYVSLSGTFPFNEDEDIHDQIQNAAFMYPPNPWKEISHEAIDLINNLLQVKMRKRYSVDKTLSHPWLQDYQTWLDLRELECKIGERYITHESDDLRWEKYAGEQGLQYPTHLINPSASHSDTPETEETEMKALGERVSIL
Rad51 HR inh: blocks human Rad51 in homologous recombination | Q06609 | hRad51 DNA strand exchange, fluorescence dequenching | inhibition, % at 10 µM | hit rate 0.085% among 200,000 | AID 1385;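 active means inhibition above 40% at the single screening dose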;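 further: 0% = DMSO control wells and 100% = blanks with heterologous ssDNA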
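Read-out basis: percent inhibition relative to plate controls and blanks / Assay system: human Rad51 nucleoprotein filaments preassembled on unlabelled ssDNA / Timing: filaments 15 min 37 °C, then compound 30 min / Control set: per-plate controls and blanks / Technique: fluorescence dequenching at 485/520 nm / Compound: 10 µM final, single point / Also added: Fluorescein- and BHQ1-tagged 47-mer duplex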
Pf gametocyte: P. falciparum stage V gametocyte viability inhibition; P. falciparum stage V gametocytes, ATP luminescence, 24 h; inhibition, % at 10.9 µM; hit rate 0.065% among 150,000; AID 743093;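 active means inhibition above the mean plus 3 SD of compounds within the control limits, set per campaign, cut at about 38% in these data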;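 further: 0% = DMSO wells and 100% = medium only without gametocytes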
Redox H2O2 prof: compounds producing H2O2 with reducing agent – biochemical, NIH compound library profiling, artefact control for MLSCN library redox annotation, primary screen; hit rate 0.03% among 200,000; DTT-dependent redox cycling H2O2, phenol red/HRP absorbance; 100% = 100 µM peroxide control, 0% = buffer; activation, % at 10 µM;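 active means activation of at least 50% relative to the plate's high and low controls in the primary single-dose screen; inactive means activation below 50%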;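 further: compound incubated with DTT at 0.8 mM final as the reducing agent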
Calpain2 inh: inhibitors of pig calpain II. purified calpain II, fluorogenic peptide substrate, 30 min. inhibition, % at 16 µM. hit rate 0.37% among 220,000. AID 1236;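 active means inhibition above about 50%, limit read from the data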
The depositor's hits bear a star; x = not tested or not shown. Compounds with a hit are over-represented: about 0.81% of the library has one in this group of screens.

SMILES	HMGR II inh	PKD1 kinase inh	Rad51 HR inh	Pf gametocyte	Redox H2O2 prof	Calpain2 inh
CCOc1ccc(NC(=O)c2ccc(OC)cc2)cc1	0.3	-12.0	-1.8	6.1	0.2	-16.2
CC(C)(C)c1csc(N/N=C/c2cccnc2)n1	-1.5	1.2	6.7	-22.3	0.2	51.4*
COc1ccccc1Sc1ccccc1/C=N/NC(N)=O	15.4*	0.1	2.7	x	-0.6	-9.9
COc1ccc(C2NC(=O)CCC2[N+](=O)[O-])c(OC)c1OC (stereo unspecified)	x	x	x	16.9	x	x
CCCCC[C@H](O)/C=C/[C@@H]1[C@@H](C/C=C\CCCC(=O)O)[C@H]2CO[C@@H]1C2	10.6*	-0.7	-3.5	x	0.5	29.8
Cc1cc(C)c(S(=O)(=O)c2ccccc2)c(OC(=O)c2c(F)cccc2F)n1	13.5*	6.5	2.9	-0.6	-0.5	-15.9
Cc1ccc(S(=O)(=O)Nc2ccccc2C(=O)Nc2nc(-c3ccc(F)cc3)cs2)cc1	-2.4	4.1	-6.6	3.0	-0.3	-58.8
O=C(O)C(Cc1ccccc1)N1C(=O)C2CCCCC2C1=O (stereo unspecified)	16.9*	-3.1	1.9	-35.4	-0.6	-18.9
COc1ccc(CNc2ccc([N+](=O)[O-])cc2C)cc1	x	x	-11.4	-7.1	x	82.4*
C#Cc1ccc([C@@H]2C=C(C(=O)N3CCOCC3)O[C@H](OCc3ccc(CO)cc3)C2)cc1	x	x	-1.3	x	x	x
CC(=O)Oc1ccc2cc(-c3ccccc3)c(=O)oc2c1	x	x	12.2	x	x	-310.2
O=C(c1ccc(Cl)cc1)c1oc2ccccc2c1CS(=O)(=O)c1ccccc1	-4.9	-3.6	0.5	x	-2.7	60.1*
COCCCNC(=S)N1CCC(C(=O)c2ccc(Cl)cc2)CC1	x	x	x	-12.5	x	x
CC(=O)c1c(C)[nH]c(C(=O)OCc2cccc(Cl)c2)c1C	-1.8	-7.0	15.4	-2.2	-1.4	53.8*
CC(C)(C)C1CCc2sc(C(=O)NNC(=O)CCl)cc2C1 (stereo unspecified)	2.8	-0.1	2.1	11.3	0.1	66.5*
COc1ccc(NC(=O)c2ccc3c(c2)n(C)c(=O)n3C)cc1	20.8*	-8.0	-6.9	x	0.5	-4.5
COc1ccc(NC(=O)CN2C(=O)/C(=C3\SC(=S)N(C4CCS(=O)(=O)C4)C3=O)c3ccccc32)cc1 (stereo unspecified)	x	x	18.6	-0.2	x	56.4*
COC(=O)c1ccccc1OCCOCCOc1cccc2cccnc12	2.9	-6.0	0.7	x	0.2	9.2
C=CCOC(=O)C1=C[C@@H](c2csc3ccccc23)[C@H](CCCO)[C@@H](OCC)O1	x	x	-3.1	x	x	x
COc1cccc(CC2(CO)CCCN(Cc3cc4ccccc4[nH]3)C2)c1 (stereo unspecified)	-7.0	1.0	x	x	8.7	-4.5
COc1ccccc1NC(=O)COC(=O)/C=C/c1ccccc1[N+](=O)[O-]	-9.2	-1.1	23.4	x	-0.5	11.6
COc1ccc(-c2nnc(SCc3c(C)noc3C)o2)cc1	7.9	-6.4	-3.5	7.9	-0.2	-29.1
CCn1nnc(NC(=O)c2cccc(-c3cc4ccccc4oc3=O)c2)n1	-4.3	-5.4	50.9*	x	4.8	-146.0
Cc1cc(/C=N/NC(=O)C(=O)NCc2ccccn2)c(C)n1-c1ccccc1	-4.3	5.5	3.5	11.5	-0.1	27.9
NS(=O)(=O)c1ccc(NC(=O)COC(=O)C23CC4CC(CC(C4)C2)C3)cc1	-4.8	0.4	1.9	5.1	-1.0	57.9*
SMILES	HMGR II inh	PKD1 kinase inh	Rad51 HR inh	Pf gametocyte	Redox H2O2 prof	Calpain2 inh
COc1ccc(N/N=C(/C(C)=O)N2CCCc3ccccc32)cc1	x	x	16.6	-5.9	x	38.2
Clc1ccc(CNc2nc(CN3CCOCC3)nc3scc(-c4ccccc4)c23)cc1	-2.8	4.4	x	22.0	0.3	20.5
CC(C)OP(=O)(OC(C)C)C(Nc1ccccc1)c1ccc2c(c1)OCO2 (stereo unspecified)	-7.8	-6.7	17.7	21.1	-0.1	21.3
COc1cc(/C=N/NC(=O)c2cc(-c3ccccc3)sc2N)cc(OC)c1OC	x	x	10.1	-0.8	x	-47.4
O=C(CCNc1ccc(F)cc1)c1cccc([N+](=O)[O-])c1	-2.4	-7.6	-8.0	x	2.7	14.3
O=C(C1CCC(Cn2c(=S)[nH]c3ccccc3c2=O)CC1)N1CCN(c2ccccc2)CC1 (stereo unspecified)	x	-8.8	-4.6	9.8	1.7	x
[O-][n+]1cccc2c(Br)cc(Br)c(O)c21	9.9*	2.5	3.1	15.7	-1.3	-14.4
COc1cccc(OC)c1-c1nn2c(-c3cc(-c4ccccc4)n[nH]3)nnc2s1	-2.0	-0.7	4.5	-8.8	3.5	84.5*
COc1ccc(/C=C2\SC(=S)NC2=O)cc1OS(=O)(=O)c1ccc(NC(C)=O)cc1	-1.3	-3.0	-20.4	-12.3	-0.3	-63.6
Oc1ccccc1N=Nc1ccccc1O	-5.5	1.0	-15.8	-22.8	5.2	67.9*
COc1ccccc1/C=C/C(=O)OCC(=O)Nc1ccccc1Sc1ccccc1	11.2*	-2.7	x	-9.7	-0.5	11.6
O=C(/C=C\Nc1ccc(Cl)cn1)c1ccc(Br)cc1	10.9*	1.7	-6.3	-6.2	0.0	14.7
NS(=O)(=O)c1cccc(NC(=O)CN2CCC(Cc3ccccc3)CC2)c1	-4.2	7.0	-8.8	x	5.3	78.3*
COc1cc(/C=N/NC(=O)c2ccc(-c3ccccc3)cc2)cc(OC)c1OC	12.5*	8.3	5.1	x	-0.4	-34.8
CCNC(=O)c1cc(S(=O)(=O)N2CCSCC2)ccc1OC	x	x	x	-10.5	x	x
CCN(CC)S(=O)(=O)c1ccc(C(=O)NCCc2ccccn2)cc1	-5.8	9.0	5.1	x	-1.0	-13.2
O=C(CSc1ccccn1)C12CC3CC(CC(C3)C1)C2	5.6	-5.2	-6.3	10.3	-0.2	50.8*
CCOC(=O)N1CCC(Nc2ccc(N3C(=O)C4CCCCC4C3=O)cc2[N+](=O)[O-])CC1 (stereo unspecified)	-2.7	0.8	x	-19.0	1.8	98.2*
Cc1ccccc1CSc1ccc(-c2ccc3c(c2)OCO3)nn1	1.8	0.9	-0.2	-18.5	1.2	27.1
O=C(Cn1nc(-c2ccc3c(c2)OCCO3)ccc1=O)Nc1cccc(NC(=O)c2ccccn2)c1	-6.2	-1.6	-5.8	x	0.1	62.2*
CC(=O)N1CCC2(CC1)C(C#N)=C(N)Oc1n[nH]c(C(F)(F)F)c12	0.1	-0.4	-8.0	x	0.2	18.1
COc1ccc(N2CCN(C(=O)C3CCC(Cn4c(=S)[nH]c5ccccc5c4=O)CC3)CC2)cc1 (stereo unspecified)	21.6*	-9.8	0.1	x	-3.0	-142.9
CC(c1cccs1)N(Cc1ccco1)C(=S)Nc1ccccc1Cl (stereo unspecified)	-1.3	-8.0	3.4	16.1	-0.4	15.8
O=C(COc1ccc(F)cc1)NN1C(=O)CSC1=S	-3.2	0.5	-4.2	-9.0	-0.8	51.6*
NC(=O)C1Cc2ccccc2CN1S(=O)(=O)c1cccs1 (stereo unspecified)	9.7*	-7.8	-19.8	4.9	0.5	-3.3
CCOC(=O)C1CCN(CC(=O)N(CC(C)C)c2c(N)n(CC(C)C)c(=O)[nH]c2=O)CC1	0.2	-2.9	-19.3	-31.0	0.7	15.5
Cn1cc(NC(=O)c2cc(NC(=O)c3cc(NC=O)cn3C)cn2C)cc1C(=O)NCCC(=N)N	x	x	47.8*	x	x	-15.5
O=C(CCn1c(=O)sc2ccccc21)NCc1cccs1	1.1	-7.8	-11.5	x	0.5	4.0

Screens: PubChem, several laboratories
